In the library only some 9.3% were active in any assay of this set; here they are far more common.
Ecoli tolC – growth inhibitors of E. coli BW25113 tolC mutant; OD615; growth inhibition, % at 10 µM (by protocol); actives 2.2% (n = 65,000);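 active = growth inhibition at or above a cutoff equal to the mean over every tested compound plus 3 SD, cut at about 60% in these data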;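 note: growth measured after 20 h incubation at 37 °C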
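Test system: tolC-deleted E. coli BW25113 | Medium: LB with kanamycin 50 µg/mL | Compound dosing: Single concentration, 10 µM final per compound | Schedule: 37 °C, 20 h exposure | Measured by: OD at 615 nm | Evaluation: Percent growth inhibition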
D1 mod – allosterically modulates the human D1 dopamine receptor; HEK293 D1, CRE-luciferase, dopamine EC30 potentiation; actives deviate in either direction; B-score at 10 µM; P21728; actives 5.9% (n = 58,000);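 active = luminescence count or its row- and column-corrected plate score outside the 99.7% band of the plate's sample wells, on either side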
PostGolgi ctrl – inhibits growth of the yeast control strain; efflux-deficient yeast background strain, growth absorbance A615, 16 h; inhibition, % at 10 µM; actives 5% (n = 98,000); AID 738
Ecoli WT expand – blocks growth of wild type E. coli BW25113. growth inhibition, % at 100 µM. AID 710. actives 0.15% (n = 98,000). OD600 absorbance;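 active = growth inhibition above about 50% at one test dose, limit read from the data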;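 note: growth measured after 20 h incubation at 37 °C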
PostGolgi yeast – growth inhibition of a yeast mutant, post-Golgi transport screen. inhibition, % at 10 µM. actives 0.9% (n = 98,000). post-Golgi transport phenotypic cell assay;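 note: yeast cells grown in 1536-well plates; yeast grown about 18 h at 30C before absorbance read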
hDAT+cocaine – changed human dopamine transporter uptake under cocaine IC80; Q01959; LLC-PK1 hDAT cells, [14C]-dopamine uptake with cocaine IC80; actives deviate in either direction; B-score at 10 µM; actives 1.3% (n = 110,000);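 active = Z score or B-score, a plate-position-corrected score, falls beyond the plate's 99.7% confidence bounds, in either direction; inactive = both scores lie inside the 99.7% bounds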
Target sequence (Q01959 whole entry, looked up): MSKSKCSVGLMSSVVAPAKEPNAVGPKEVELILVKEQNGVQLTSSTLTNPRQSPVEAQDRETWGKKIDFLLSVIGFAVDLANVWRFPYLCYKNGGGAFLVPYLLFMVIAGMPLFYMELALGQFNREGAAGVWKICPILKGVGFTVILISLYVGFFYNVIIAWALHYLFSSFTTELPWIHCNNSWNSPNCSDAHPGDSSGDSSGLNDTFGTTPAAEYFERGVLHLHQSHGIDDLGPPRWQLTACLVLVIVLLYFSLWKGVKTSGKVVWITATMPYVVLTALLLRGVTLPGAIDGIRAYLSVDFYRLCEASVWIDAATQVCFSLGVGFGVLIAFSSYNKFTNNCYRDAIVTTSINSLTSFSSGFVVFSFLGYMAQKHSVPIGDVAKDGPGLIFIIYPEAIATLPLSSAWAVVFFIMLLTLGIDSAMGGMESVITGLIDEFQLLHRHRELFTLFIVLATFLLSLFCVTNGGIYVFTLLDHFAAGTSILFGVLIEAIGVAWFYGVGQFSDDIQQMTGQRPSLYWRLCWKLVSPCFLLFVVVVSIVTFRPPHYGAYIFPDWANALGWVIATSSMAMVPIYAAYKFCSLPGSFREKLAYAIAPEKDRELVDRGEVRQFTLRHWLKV
A number is an active result; i = inactive; nt = no result shown; ! = not confirmed by another sample. Cut-off read from the data, not from the text of the source, unless noted: active = inhibition above about 30%; inactive = the rest.

SMILES	Ecoli tolC	D1 mod	PostGolgi ctrl	Ecoli WT expand	PostGolgi yeast	hDAT+cocaine
Cc1nc2sccc2c(=O)n1-c1cccc(Cl)c1	nt	nt	i	i	i	i
Cc1nn(CC(O)Cn2c3c(c4ccccc42)CCN(C)C3=O)c(C)c1Br (configuration not stated)	i	i	43.3	i	i	i
CCOc1cc(S(=O)(=O)NCC2OCCc3ccccc32)c(OCC)cc1-n1cnnn1 (configuration not stated)	i	i	i	i	i	i
CCCN(CCC)C(=O)Cn1c2ccccc2c2nc(=O)cc(C)n21	nt	nt	i	i	i	nt
CCCCNC(=O)Cn1c2c(c(-c3ccccc3Cl)cc1=O)CCC2	nt	nt	i	i	i	i
COc1ccc(-c2noc(CCC(=O)N3CCN(Cc4ccccc4)CC3)n2)cc1	i	nt	i	i	i	i
O=C(O)CCc1ccc(-c2ccc(Cl)cc2)n1CC(=O)O	i	-3.68	i	i	i	i
Cc1cc2c3c(c1)C1(C(=O)N3C(C)(C)CC2C)C(C#N)=C(N)Oc2cc(O)ccc21 (configuration not stated)	68.2	i	i	i	i	i
O=S(=O)(N1CCOCC1)n1c(Cc2ccccc2)nc2ccccc21	i	4.45	i	i	i	i
Clc1cccc(-c2nc(-c3ccccn3)no2)c1	i	-6.9	i	i	i	i
Cc1ccc(C(=C2C3C=CC2C2C(=O)NC(=O)C32)c2ccc(C)cc2)cc1 (configuration not stated)	nt	nt	55.1	i	i	i
CN1CCCN(C(=O)Cc2c(Cl)cccc2Cl)c2nc3ccccc3nc21	70	i	43	i	i	i
O=S(=O)(NC12CC3CC(CC(C3)C1)C2)c1ccc(F)cc1	nt	nt	31.1	i	i	i
COc1ccc(OC)c(NC(=O)c2ccccc2SC)c1	nt	nt	i	i	i	i
CN1c2ccsc2C(O)=C(C(=S)Nc2ccc(F)c(Cl)c2)S1(=O)=O	nt	nt	i	i	i	i
Cn1c(=NC(=O)CSCC(=O)N2CCCC2)sc2ccccc21	i	i	i	i	i	i
COC(=O)C[C@H]1c2cc(F)cc(F)c2S(=O)(=O)N1C1CCN(Cc2ccccc2)CC1	nt	nt	nt	nt	nt	i
Cn1c(=O)c2c(-c3ccccc3)n3c4ccccc4ncc3c2n(C)c1=O	i	i	nt	nt	nt	i
CCOc1ccc(S(=O)(=O)N2Cc3ccccc3CC2C(=O)NCCCn2ccnc2)cc1 (configuration not stated)	i	i	34	i	i	i
Cc1cccc(Nc2nc(N)nc(CN3CCN(c4ccccc4F)CC3)n2)c1	i	i	nt	nt	nt	nt
Fc1ccccc1Cc1nnc2n1N=C(c1ccc(Cl)cc1)CS2	nt	nt	i	i	i	i
O=C1OCCC1N1C(=O)c2ccccc2S1(=O)=O (configuration not stated)	i	-4.3	i	i	i	i
CCOC(=O)N1CCN(c2c(NCC3CCN(Cc4cccc(C)c4)CC3)c(=O)c2=O)CC1	i	i	i	i	i	i
CCOc1ccc(Oc2cc(NC(=O)c3ccco3)cc([N+](=O)[O-])c2)cc1	nt	nt	44	i	i	nt
Cc1cccc(NC(=O)c2cc3n(n2)C(C(F)(F)F)CC(c2ccc4c(c2)OCO4)N3)c1 (configuration not stated)	68.4	i	57.8	i	i	i
SMILES	Ecoli tolC	D1 mod	PostGolgi ctrl	Ecoli WT expand	PostGolgi yeast	hDAT+cocaine
CCC(=O)Nc1c(C#N)c2nc3ccccc3nc2n1C1CCCCC1	i	i	37	i	i	i
O=C(NCc1ccccc1)C(c1ccccc1)N(Cc1cccs1)C(=O)c1cnccn1 (configuration not stated)	nt	nt	40.2	i	i	i
CCN(c1cccc(C(F)(F)F)c1)S(=O)(=O)c1ccc2c(c1)CCN2C(=O)C1CC1	69.3	i	i	i	i	i
c1csc(CNCCCN2CCOCC2)c1	nt	nt	31	i	i	i
Cc1ccc(S(=O)(=O)c2c(N)n(/N=C/c3ccco3)c3nc4ccccc4nc23)cc1	i	i	41	i	i	i
O=C(Nc1ccc2c(c1)OCCO2)NC1CCCCC1	i	-3.1	i	i	i	i
O=S(=O)(Nc1cccc(-c2cn3ccsc3n2)c1)c1ccc(F)cc1	i	i	40.3	i	i	i
COCCNS(=O)(=O)c1ccccc1	nt	nt	i	i	i	i
C[n+]1cc[nH]c1SCC(=O)c1ccccc1	nt	nt	i	i	i	i
O=c1c(Cc2ccccc2O)c(O)nc2n1CCCS2	i	-2.3	i	i	i	i
Cc1cc(C)cc(OCC(=O)OCC(=O)c2c(N)n(C)c(=O)n(C)c2=O)c1	nt	nt	i	i	i	i
C#CCOC(=O)c1ccc(-n2cncn2)nc1	nt	nt	i	i	i	i
CCc1nn2c(=O)cc(CSc3nc4sc5c(c4c(=O)n3C)CCCC5)nc2s1	i	i	nt	nt	nt	nt
COC(=O)c1ccc([C@H](NC(=O)c2ccco2)[C@]2(C)C[C@H]2C2CCCCC2)cc1	nt	nt	nt	nt	nt	i
COc1ccc(C(=O)NC(C)c2nnc(SCc3ccc(Cl)c(Cl)c3)n2C)cc1 (configuration not stated)	nt	nt	i	i	32.9	i
O=C(c1cccs1)N1N=C(c2ccccc2)CC1c1ccccc1 (configuration not stated)	nt	nt	69	i	i	i
COc1ccc(CC(=O)Nc2cc(C)c3c(=O)oc4ccccc4c3n2)cc1	i	i	nt	nt	nt	i
COC(C)(C)[C@]12CC(O)(c3ccccc3)ON1[C@H]1CCCCC1N2O (some centres not stated)	i	i	32	i	i	i
Nc1cc(OC(=O)c2cccs2)nn1S(=O)(=O)c1ccc(F)cc1	i	nt	i	i	i	i
CCOC(=O)Cc1c(C)c2ccc(N(CC)CC)cc2oc1=O	i	i	i	i	46	nt
CN(C)c1nc(Oc2ccc(/C=N/O)cc2)nc(N(C)C)n1	i	i	i	i	i	i
O=C(Nc1nnc(C2CC2)s1)c1cc(-c2ccccc2)nn1-c1ccccc1	67	nt	i	i	39	i
O=C(Nc1c(C(=O)O)[nH]c2ccccc12)NC1CCCCC1	i	i	i	i	i	-2.1
CCOC(=O)C1=C(C)NC(SCC(=O)OC)=C(C#N)C1c1ccc(C(=O)OC)cc1 (configuration not stated)	i	i	i	i	i	i
Cc1ccc(-c2cc(-c3ccccc3)c3c(N)c(S(C)(=O)=O)sc3n2)cc1	nt	nt	31.1	i	i	i
O=C(COc1cccc(NC(=O)c2cccc([N+](=O)[O-])c2)c1)c1ccc(Br)cc1	nt	nt	i	i	i	i
CCOc1ccc(N(CC(=O)NC2CCCC2)S(=O)(=O)c2c(C)[nH]c(=O)[nH]c2=O)cc1	i	i	i	i	i	i
O=C(CCN1CCCCC1)c1ccc2c(c1)OCCO2	i	i	i	i	i	4.8
O=C(Nc1ccc(F)cc1)c1ccccc1F	nt	nt	i	i	i	i

Screening data: PubChem BioAssay, several laboratories
